Results from ChEMBL document CHEMBL4004850, “Rational design of reversible inhibitors for trehalose 6-phosphate phosphatases” (Eur J Med Chem, 2017).

Experiments:
Trehalose-phosphatase [1] = target: T1, Trehalose-phosphatase (Brugia malayi, UniProt A8NS89); assay: Competitive inhibition of Brugia malayi T6PP using T6P as substrate by Lineweaver-Burk plot analysis
T1 sequence (A8NS89 whole entry): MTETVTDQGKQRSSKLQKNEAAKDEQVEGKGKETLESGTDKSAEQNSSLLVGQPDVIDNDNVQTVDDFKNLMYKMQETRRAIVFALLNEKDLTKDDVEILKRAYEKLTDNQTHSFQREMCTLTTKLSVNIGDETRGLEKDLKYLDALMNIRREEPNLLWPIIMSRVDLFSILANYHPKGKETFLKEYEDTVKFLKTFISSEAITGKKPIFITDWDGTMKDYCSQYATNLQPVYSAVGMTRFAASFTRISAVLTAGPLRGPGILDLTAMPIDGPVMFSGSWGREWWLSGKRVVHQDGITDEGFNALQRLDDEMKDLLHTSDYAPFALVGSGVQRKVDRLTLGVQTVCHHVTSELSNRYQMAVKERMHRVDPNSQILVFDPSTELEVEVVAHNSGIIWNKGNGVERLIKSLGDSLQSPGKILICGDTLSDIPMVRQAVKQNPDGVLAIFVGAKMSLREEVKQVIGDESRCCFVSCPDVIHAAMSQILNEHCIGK
Procedure, shortened: (§1)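 Continuous phosphate-release assay (EnzChek, MESG/purine nucleoside phosphorylase) at 25 °C. Initial velocities of T6P hydrolysis by T6PP were taken at varied T6P with inhibitor at 0, Ki and 2×Ki. Km and Vmax come from double-reciprocal plots.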

[2] = Inhibition of Ascaris suum T6PP using T6P as substrate by Lineweaver-Burk plot analysis
[3] = Inhibition of Shigella boydii T6PP using T6P as substrate by Lineweaver-Burk plot analysis; procedure, shortened: as §1
[4] = Inhibition of Salmonella typhimurium T6PP using T6P as substrate by Lineweaver-Burk plot analysis; set-up: species or system Salmonella enterica subsp. enterica serovar Typhimurium; procedure, shortened: as §1
Shigella boydii [5] = assay: Inhibition of Shigella boydii T6PP assessed as Vmax for substrate using T6P as substrate by Lineweaver-Burk plot analysis; procedure, shortened: as §1
Shigella boydii [6] = assay: Inhibition of Shigella boydii T6PP assessed as Km for substrate using T6P as substrate by Lineweaver-Burk plot analysis; procedure, shortened: as §1
Ascaris suum [7] = assay: Inhibition of Ascaris suum T6PP assessed as Vmax for substrate using T6P as substrate by Lineweaver-Burk plot analysis; procedure, shortened: as §1
Ascaris suum [8] = assay: Inhibition of Ascaris suum T6PP assessed as Km for substrate using T6P as substrate by Lineweaver-Burk plot analysis; procedure, shortened: as §1
[9] = system: Salmonella enterica subsp. enterica serovar Typhimurium; assay: Inhibition of Salmonella typhimurium T6PP assessed as Vmax for substrate using T6P as substrate by Lineweaver-Burk plot analysis; procedure, shortened: as §1
[10] = system: Salmonella enterica subsp. enterica serovar Typhimurium; assay: Inhibition of Salmonella typhimurium T6PP assessed as Km for substrate using T6P as substrate by Lineweaver-Burk plot analysis; procedure, shortened: as §1
Escherichia coli = settings: 200 uM
[11] = system: Bacteroides thetaiotaomicron; settings: 200 uM
[12] = target: T2, Trehalose-phosphatase (Brugia malayi) (UniProt A8NS89); assay: Inhibition of Brugia malayi T6PP using T6P as substrate assessed as fraction of enzyme unbound with compound by measuring ratio of initial velocities of T6P substrate hydrolysis in presence and absence of compound at 1 mM […] by BioMol green dye based HTS assay
T2 sequence (whole entry): T1 sequence (A8NS89 whole entry)

Ascaris suum [13] = assay: Inhibition of Ascaris suum T6PP using T6P as substrate assessed as fraction of enzyme unbound with compound by measuring ratio of initial velocities of T6P substrate hydrolysis in presence and absence of compound at 1 mM after 5 mins by BioMol green dye based HTS assay
Procedure, shortened: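 T6P is at half saturation ([T6P] = Km), with and without 1 mM inhibitor, at 25 °C. Released phosphate is detected with dye (30 min incubation) by A625. The reported value is V_I/V, the initial-velocity ratio.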

Shigella boydii [14] = assay: Inhibition of Shigella boydii T6PP using T6P as substrate assessed as fraction of enzyme unbound with compound by measuring ratio of initial velocities of T6P substrate hydrolysis in presence and absence of compound at 1 mM after 5 mins by BioMol green dye based HTS assay
Procedure, shortened: (§2)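 Freshly purified St-T6PP or Sb-T6PP (5–25 nM) in 50 mM Hepes pH 7.5, 25 mM NaCl, 2 mM MgCl₂, 5% glycerol at 25 °C. T6P at half saturation (Km) for each enzyme. Hydrolysis rate was compared with and without 1 mM inhibitor; phosphate read at 625 nm after 30 min incubation. The ratio VI/V gives the fraction of enzyme not inhibitor-bound.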

[15] = system: Salmonella enterica subsp. enterica serovar Typhimurium; assay: Inhibition of Salmonella typhimurium T6PP using T6P as substrate assessed as fraction of enzyme unbound with compound by measuring ratio of initial velocities of T6P substrate hydrolysis in presence and absence of compound at 1 mM after 5 mins by BioMol green dye based HTS assay; procedure, shortened: as §2
Ascaris suum [16] = assay: Activity at Ascaris suum T6PP
[17] = system: Mycobacterium tuberculosis; assay: Activity at Mycobacterium tuberculosis T6PP
Shigella boydii [18] = assay: Activity at Shigella boydii T6PP
[19] = system: Salmonella enterica subsp. enterica serovar Typhimurium; assay: Activity at Salmonella typhimurium T6PP
Trehalose-phosphatase [20] = target: T1, Trehalose-phosphatase; assay: Reversible competitive inhibition of Brugia malayi T6PP using T6P as substrate by Lineweaver-Burk plot analysis
[21] = substrate: O=P(O)(O)OC[C@H]1O[C@@H](Oc2ccccc2)[C@H](O)[C@@H](O)[C@@H]1O; assay: Activity at Brugia malayi T6PP
[22] = compound: CCCCCCCCc1ccc(O[C@@H]2O[C@H](COS(=O)(=O)O)[C@@H](O)[C@H](O)[C@H]2O)cc1; assay: (§3) Competitive inhibition of Brugia malayi T6PP assessed as Vmax for substrate using T6P as substrate by Lineweaver-Burk plot analysis; procedure, shortened: as §1
[23] = compound: CCCCCCCCc1ccc(O[C@H]2O[C@H](COS(=O)(=O)O)[C@@H](O)[C@H](O)[C@H]2O)cc1; assay: as §3; procedure, shortened: as §1
[24] = compound: CCCCCCc1ccc(O[C@H]2O[C@H](COS(=O)(=O)O)[C@@H](O)[C@H](O)[C@H]2O)cc1; assay: as §3; procedure, shortened: as §1
[25] = compound: O=S(=O)(O)OC[C@H]1O[C@H](OCc2ccccc2)[C@H](O)[C@@H](O)[C@@H]1O; assay: as §3; procedure, shortened: as §1
[26] = compound: CCCCCCCCc1ccc(O[C@@H]2O[C@H](COS(=O)(=O)O)[C@@H](O)[C@H](O)[C@H]2O)cc1; assay: (§4) Competitive inhibition of Brugia malayi T6PP assessed as Km for substrate using T6P as substrate by Lineweaver-Burk plot analysis; procedure, shortened: as §1
[27] = compound: CCCCCCCCc1ccc(O[C@H]2O[C@H](COS(=O)(=O)O)[C@@H](O)[C@H](O)[C@H]2O)cc1; assay: as §4; procedure, shortened: as §1
[28] = compound: CCCCCCc1ccc(O[C@H]2O[C@H](COS(=O)(=O)O)[C@@H](O)[C@H](O)[C@H]2O)cc1; assay: as §4; procedure, shortened: as §1
[29] = compound: O=S(=O)(O)OC[C@H]1O[C@H](OCc2ccccc2)[C@H](O)[C@@H](O)[C@@H]1O; assay: as §4; procedure, shortened: as §1
[30] = compound: O=S(=O)(O)OC[C@H]1O[C@@H](Oc2ccccc2)[C@H](O)[C@@H](O)[C@@H]1O; assay: (§5) Reversible competitive inhibition of Brugia malayi T6PP assessed as Vmax for substrate using T6P as substrate by Lineweaver-Burk plot analysis
[31] = compound: O=S(=O)(O)OC[C@H]1O[C@H](Oc2ccccc2)[C@H](O)[C@@H](O)[C@@H]1O; assay: as §5
[32] = compound: O=S(=O)(O)OC[C@H]1O[C@@H](Oc2ccccc2)[C@H](O)[C@@H](O)[C@@H]1O; assay: (§6) Reversible competitive inhibition of Brugia malayi T6PP assessed as Km for substrate using T6P as substrate by Lineweaver-Burk plot analysis
[33] = compound: O=S(=O)(O)OC[C@H]1O[C@H](Oc2ccccc2)[C@H](O)[C@@H](O)[C@@H]1O; assay: as §6
[34] = substrate: CCCCCCCCc1ccc(O[C@H]2O[C@H](COS(=O)(=O)O)[C@@H](O)[C@H](O)[C@H]2O)cc1; settings: Pseudomonas putida KT2440; 200 uM
[35] = substrate: CCCCCCCCc1ccc(O[C@H]2O[C@H](COS(=O)(=O)O)[C@@H](O)[C@H](O)[C@H]2O)cc1; settings: Pseudomonas putida KT2440; 200 uM; remark: listed apart in the source

CCCCCCCCc1ccc(O[C@H]2O[C@H](COS(=O)(=O)O)[C@@H](O)[C@H](O)[C@H]2O)cc1
Ki (Trehalose-phosphatase [1]): 5.3 µM | Ki [2]: 80 to 84 µM | Ki [3]: 21 µM | Ki [4]: 56 µM | Vmax (Shigella boydii [5]): 0.897 µM/s | Km (Shigella boydii [6]): 246 µM | Vmax (Ascaris suum [7]): 0.48 µM/s | Km (Ascaris suum [8]): 406 µM | Vmax [9]: 0.173 µM/s | Km [10]: 387 µM | Vmax (Escherichia coli): 0.0605 µM/s | Vmax [11]: 0.0788 µM/s

O=P(O)(O)OC[C@H]1O[C@@H](Oc2ccccc2)[C@H](O)[C@@H](O)[C@@H]1O
Ratio [12]: 0.79 | Ratio (Ascaris suum [13]): 0.98 | Ratio (Shigella boydii [14]): 0.94 | Ratio [15]: 0.77 | kcat (Ascaris suum [16]): 0.96 ×10⁻² /s | kcat [17]: 0.71 ×10⁻² /s | kcat (Shigella boydii [18]): 0.71 ×10⁻² /s | kcat [19]: 0.41 ×10⁻² /s

O=S(=O)(O)OC[C@H]1O[C@H](Oc2ccccc2)[C@H](O)[C@@H](O)[C@@H]1O
Ratio [12]: 0.42 | Ratio (Ascaris suum [13]): 0.71 | Ratio (Shigella boydii [14]): 0.76 | Ratio [15]: 0.64 | Ki (Trehalose-phosphatase [20]): 320 µM

O=S(=O)(O)OC[C@H]1O[C@@H](Oc2ccccc2)[C@H](O)[C@@H](O)[C@@H]1O
Ratio [12]: 0.52 | Ratio (Ascaris suum [13]): 0.92 | Ratio (Shigella boydii [14]): 0.76 | Ratio [15]: 0.81 | Ki (Trehalose-phosphatase [20]): 800 to 830 µM

B1: Trehalose-phosphatase (Brugia malayi), A8NS89 (protein)
chain: T1 sequence (A8NS89 whole entry)
kcat [21]: 1.4 ×10⁻² /s | Vmax [22]: 0.584 µM/s | Vmax [23]: 0.924 µM/s | Vmax [24]: 0.375 µM/s | Vmax [25]: 0.457 µM/s | Km [26]: 156 µM | Km [27]: 229 µM | Km [28]: 234 µM | Km [29]: 127 µM | Vmax [30]: 0.57 µM/s | Vmax [31]: 0.496 µM/s | Km [32]: 126 µM | Km [33]: 109 µM

B2: D-glycero-beta-D-manno-heptose-1,7-bisphosphate 7-phosphatase (Pseudomonas putida (strain ATCC 47054 / DSM 6125 / NCIMB 11950 /KT2440)), Q88RS0 (protein)
chain: MKLLILDRDGVINYDSDAYIKTLEEWVPIPGSVDAIAQLSKAGWTVAVATNQSGIARGYYPLATLEAMHARLRALVAEQGGEVGHIVYCPHGPDEGCDCRKPKPGMLRAIAEHYQIGLEGVWFVGDSKGDLEAALAVGAQPVLVKTGKGERTLEKGVPETTLIFDDLAAIARELI
Vmax [34]: 0.106 µM/s | Vmax [35]: 0.0175 µM/s
